Source: PubChem
An excerpt weighted towards active compounds, which were near 2% of everything screened.
HGIII-sPLA2 inh – Blocks human group III sPLA2 activity | AID 743126 | QFRET BODIPY PC-A2 liposome hydrolysis, fluorescence | Q9NZ20 | actives 0.56% (n = 370,000) | inhibition, % at 12.2 µM;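 active = inhibition above mean plus 3 SD of compounds lying within the high and low control bounds, cut at about 19% in these data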;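 note: 0% = median of test compound wells and 100% = no enzyme DMSO wells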
Target sequence (Q9NZ20 whole entry, looked up): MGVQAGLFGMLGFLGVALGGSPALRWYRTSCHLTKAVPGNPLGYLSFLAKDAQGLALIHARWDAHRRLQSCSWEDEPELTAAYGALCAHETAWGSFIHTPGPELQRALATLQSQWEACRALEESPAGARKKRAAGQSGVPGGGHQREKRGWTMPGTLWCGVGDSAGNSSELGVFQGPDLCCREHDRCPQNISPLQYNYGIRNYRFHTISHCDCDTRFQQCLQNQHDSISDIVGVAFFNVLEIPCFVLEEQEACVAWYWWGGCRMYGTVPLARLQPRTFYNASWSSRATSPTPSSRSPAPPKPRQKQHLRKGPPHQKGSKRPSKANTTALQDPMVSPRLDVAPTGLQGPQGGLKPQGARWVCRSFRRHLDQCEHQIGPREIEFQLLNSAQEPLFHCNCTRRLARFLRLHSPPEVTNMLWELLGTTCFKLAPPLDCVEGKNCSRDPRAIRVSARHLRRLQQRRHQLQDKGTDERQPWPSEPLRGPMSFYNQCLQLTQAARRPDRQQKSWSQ
SR-BI DiI-HDL act – enhances SR-BI lipid uptake from DiI-HDL; actives 0.096% (n = 320,000); activation, % at 12.5 µM; CHO ldlA[mSR-BI] cells, DiI-HDL uptake fluorescence, 3 h; 100 = double the neutral-control signal;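 active = mean replicate activation of at least 60% and every replicate at or above 60%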;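 note: 0% = median plate neutral-control signal and 100% = twice that signal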
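Assay system: CHO ldlA[mSR-BI] cells, LDL receptor-null, SR-BI overexpressing; medium: Ham's F12 with 0.5% BSA, HEPES 25 mM, pH 7.4; also added: DiI-HDL 10 µg/mL; timing: 3 h uptake period with compound, 37 °C; signal: DiI fluorescence, bottom read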
NSD2 HMT inh – blocks human histone methyltransferase NSD2 | actives 0.54% (n = 310,000) | O96028 | NSD2 peptide methylation, AlphaScreen, 120 min | inhibition, % at 12.5 µM; in the data active = inhibition above about 50%
SR-BI HDL uptake – blocks mouse SR-BI lipid uptake from DiI-HDL; inhibition, % at 12.5 µM; actives 0.96% (n = 320,000); AID 488896; ldlA[mSR-BI] CHO cells, DiI-HDL uptake fluorescence, 3 h;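 active = mean replicate inhibition of at least 70% and a set share of replicates each scoring 70 or more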;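 note: 0% = median of neutral control wells and 100% = median of positive control wells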
Xi reactivation – activators of X-chromosome reactivation in mouse fibroblasts; activation, % at 7.58 µM; actives 0.055% (n = 360,000); AID 743238; XiGFP mouse fibroblasts, % GFP-positive cells imaging, 3 d; cells co-treated with 5-aza-dC sensitizer; scaled so ellipticine positive control = 100%;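 active = mean normalized replicate activation at least 10% and every replicate at or above 10%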;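 note: 0% = median of on-plate neutral control wells and 100% = ellipticine 6 µM median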
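System: XiGFP fibroblasts, SV40-immortalized. Medium: DMEM plus 5-aza-dC sensitizer. Doses: single point. Timing: 3 d treatment, 15 min room-temperature fixation. Control set: ellipticine 6 µM.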
ARNT TACC3 PPI – ARNT/TACC3 interaction disruption; Q9Y6A5; AlphaScreen His-ARNT PAS-B/GST-TACC3 binding, luminescence; TACC3 fragment carries E629A point mutation; inhibition, % at 9.99 µM; actives 0.66% (n = 390,000); AID 623870;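 active = mean inhibition of replicates at least 50% and at least half of replicates each reaching 50%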;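 note: 0% = complete ARNT plus TACC3 wells and 100% = ARNT alone without TACC3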
The depositor's hits bear a star; / = no result given.

SMILES	HGIII-sPLA2 inh	SR-BI DiI-HDL act	NSD2 HMT inh	SR-BI HDL uptake	Xi reactivation	ARNT TACC3 PPI
COc1ccc(NC(=O)NCc2cccn2C)c(OC)c1	-3	-85	-1	85*	/	0
Cc1ccc(N/N=C(\C#N)C(N)=S)c(C)c1	8	-77	9	77*	0	34
COc1ccc(NC(=O)Nc2cccc3ccccc23)c(OC)c1	10	-71	0	71*	0	-6
COc1cnc(-c2ccccn2)nc1Oc1ccccc1	11	15	1	-15	0	82*
Cc1cc(C)n(CCCNC(=O)Cn2nnnc2CN2C[C@@H](C)O[C@@H](C)C2)n1	1	12	-2	-12	0	1
CCOc1ccc(C(C)=O)cc1COC(=O)c1ccc2c(c1)NC(=O)CS2	-25	-80	-3	80*	0	5
COc1ccc(N2CCN(C(=O)Cn3nnc(-c4ccc(N(C)C)cc4)n3)CC2)cc1	1	/	-1	/	0	/
O=C(O)C1=C(C2CCCCC2)C(=O)c2ccccc21	5	17	0	-17	0	-4
O=c1c2c(nc3c(-c4ccc(Cl)cc4)c[nH]n13)CCC2	6	6	-5	-6	0	46*
c1ccc(-c2ccccc2OCCn2cncn2)cc1	-4	19	-1	-19	/	-8
Cc1ccc(S(=O)(=O)N(C)C[C@@H]2OCCCC[C@@H](C)Oc3ccc(NC(=O)Nc4c(C)noc4C)cc3C(=O)N([C@H](C)CO)C[C@@H]2C)cc1	/	/	/	/	0	-5
O=C(Cn1cnc([N+](=O)[O-])n1)N/N=C/c1cccc2ccccc12	-2	12	0	-12	0	/
CCCCNC(=O)c1ccc(N2CCC3(CC2)OCCO3)c([N+](=O)[O-])c1	2	-13	-1	13	0	8
COc1ccc(CNc2ccc([N+](=O)[O-])cn2)cc1	3	-5	-1	5	0	-6
Cc1[nH]n(-c2nc(-c3ccc(Cl)cc3)cs2)c(=O)c1N=Nc1ccc(O)cc1	-6	-111	0	110*	0	/
Cc1ccc(NC(=O)c2cc(=O)c3ccccc3o2)cc1S(=O)(=O)N1CCCCC1	0	-80	-1	80*	0	-2
O=C(C[n+]1ccccc1)N/N=C/c1cc(Br)ccc1O	-3	-4	1	4	0	64*
CC(=O)CC[C@H]1CC[C@]2(CCCN(S(C)(=O)=O)C2)O1	18	/	/	/	/	/
O=C(NNC(=O)c1ccccc1O)c1ccc(NS(=O)(=O)c2ccc(F)cc2)cc1	-15	-87	0	87*	0	13
Cc1ccc2ncc([N+](=O)[O-])n2c1	9	23	-1	-23	/	-9
O=C(Nc1ccc2c(c1)OCO2)N[C@H]1C=C[C@H](CC(=O)N2CCN(c3ccccc3)CC2)O[C@H]1CO	/	/	/	/	0	6
Cc1ccc(-c2ccc(/C=N/N=C3/NC(=O)C(CC(=O)O)S3)o2)c([N+](=O)[O-])c1 (centres undefined)	-1	0	5	0	/	15
COC(=O)CC1Oc2ccccc2N(Cc2ccc(C)cc2)C1=O (centres undefined)	-3	5	-2	-5	/	0
CC1(C)Nc2cccc3cccc(c23)N1	18	5	22	-5	0	7
CCOc1ccc2c(c1)C(C)=CC(C)(C)N2C(=O)Nc1ccccc1F	-7	26	65*	-26	0	1
SMILES	HGIII-sPLA2 inh	SR-BI DiI-HDL act	NSD2 HMT inh	SR-BI HDL uptake	Xi reactivation	ARNT TACC3 PPI
CCCc1cc(=O)[nH]c(SC(C)C(=O)Nc2ccc3c(c2)OCCO3)n1 (centres undefined)	-11	-1	3	1	0	-3
COc1ccccc1NC(=O)N1CCC(c2nc3cc(C)c(C)cc3[nH]2)CC1	-2	-9	-1	9	/	-7
COc1cc(NCC2COc3c(ccc(OC)c3OC)C2=O)c([N+](=O)[O-])cc1OC (centres undefined)	0	/	4	/	0	/
Cc1ccc2c(c1)N(C(=O)CCC(=O)Nc1ccccc1Cl)CC(C)O2 (centres undefined)	5	-20	/	20	0	-1
Cc1c(C(=O)Nc2ccccc2)sc2nc(-c3ccccc3)cn12	-21	-77	1	77*	/	2
CCOC(=O)C1=C(CN2CCN(C(=O)c3ccco3)CC2)NC(=O)NC1c1ccc(OC(C)C)cc1 (centres undefined)	8	-78	42	78*	0	3
COc1ccc2c(c1)C(=O)[C@H](O)[C@@H](c1ccc(OC)c(Br)c1)O2	-4	/	/	/	0	/
CCSc1nc2ccccc2n1C(=O)Oc1ccccc1	-5	18	-10	-18	/	-4
CCCCCC(=O)NC(=S)Nc1ccc(Br)cc1C	5	70*	-3	-70	0	-28
Cc1[nH]c(=O)[nH]c1C(=O)CCCCC(=O)OCC(=O)Nc1ccccn1	-2	14	142*	-14	/	3
COc1ccc(-n2c(SCC(=O)NCCCN3CCCC3=O)nnc2C(C)N2CCCCC2)cc1 (centres undefined)	9	3	/	-3	0	-1
COc1cc(OC)c(NC2=CC(=O)C(=O)c3ccccc32)cc1Cl	11	-102	29	102*	0	7
O=C1C2C3C=CC(C3)C2C(=O)N1c1cccc2cccnc12 (centres undefined)	2	/	0	/	/	-3
O=C(O)c1ccc(-c2nnc(-c3cccc(Br)c3)o2)cc1	1	-2	0	2	0	11
COC(=O)c1cnc(Oc2ccc(NC(=O)NC(=O)c3c(F)cccc3F)cc2)cc1C(F)(F)F	1	-40	-7	40	0	2
COC(=O)c1ccccc1NC(=O)C1CCN(C(=O)Cc2ccccc2)CC1	4	/	0	49	0	-6
Cc1cccc(-c2cccc3[nH]c4c(c23)CCN2C(=O)[C@H]3[C@H](C)ON(C)[C@H]3C[C@@H]42)c1	-10	/	/	/	48*	/
CCc1sc(N2[C@@H](C#N)[C@@H](c3ccccc3-c3cccc(F)c3)[C@@H]2CO)nc1C	/	/	/	/	0	/
CCOC(=O)C1=C(CN2CCC(C)CC2)NC(=O)NC1c1ccc(Cl)cc1 (centres undefined)	-4	-78	2	78*	/	1
COc1cccc(C(=O)N=c2sc3c(C)ccc(OC)c3n2C)c1	-5	-81	/	81*	0	-2
Oc1cccc(Nc2nc(-c3ccccc3)nc3ccccc23)c1	-35	-72	-6	72*	0	-6
CCC(=O)Nc1ccc2c(c1)Cc1cc(NC(=O)CC)ccc1-2	1	-74	-3	74*	0	-7
CC1=C(C)/C(=N\OS(=O)(=O)c2ccccc2)C=CC1=O	/	-87	/	87*	/	/
COc1ccccc1C(=O)NCCNc1nc2cc(C)cc(C)c2cc1C#N	-3	-110	-5	110*	0	-5
